# The list is not random: actives were taken first. Their share in the collection is about 4.5%.
# OX1R antag-1: antagonists of human orexin 1 receptor (OX1R); hit rate 1.8% among 330,000; Orexin/Hypocretin receptor type 1 (Homo sapiens), O43613; OX1R-expressing cells, FRET antagonist read-out; AID 485270, 2010; inhibition, % at 6.6 µM; in the data active means inhibition mostly above about 38%, no sharp cut-off; inactive means mostly below about 40%;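 further: 0% = agonist challenge alone and 100% = reference antagonist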
# GPR7 antagonist: GPR7 receptor antagonists, primary screen, cell-based, fluorescence, single concentration | AID 1861, 2009 | hit rate 1.1% among 290,000 | GPR7-expressing cells, fluorescence antagonist assay | inhibition, % at 4.4 µM; in the data active means inhibition above about 16%, passing the limit was not always enough;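 further: cells stimulated with the agonist NPW; 0% = agonist with vehicle and 100% = vehicle without agonist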
# Target sequence (P48145 whole entry, looked up): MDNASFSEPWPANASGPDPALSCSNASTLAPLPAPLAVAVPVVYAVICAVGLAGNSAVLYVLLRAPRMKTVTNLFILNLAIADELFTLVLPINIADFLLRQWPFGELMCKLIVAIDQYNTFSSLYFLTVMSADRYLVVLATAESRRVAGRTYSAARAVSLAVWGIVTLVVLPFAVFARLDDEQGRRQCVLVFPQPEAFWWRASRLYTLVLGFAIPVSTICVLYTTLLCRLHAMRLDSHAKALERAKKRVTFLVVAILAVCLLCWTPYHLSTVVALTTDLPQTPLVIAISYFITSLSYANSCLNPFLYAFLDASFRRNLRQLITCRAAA
# TAAR1 ag: human TAAR1 agonists, primary screen, Fluo-8 calcium fluorescence, CHO RD-HGA16 cells | Trace amine-associated receptor 1 (Homo sapiens), Q96RJ0 | vehicle wells 0%, saturating PEA agonist 100% | activation, % at 3 µM | hit rate 0.99% among 360,000 | AID 624467, 2012;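 active means activation above the mean activation of all test compounds in the run plus 3 SD, cut at about 38% in these data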
# Target sequence (Q96RJ0 whole entry, looked up): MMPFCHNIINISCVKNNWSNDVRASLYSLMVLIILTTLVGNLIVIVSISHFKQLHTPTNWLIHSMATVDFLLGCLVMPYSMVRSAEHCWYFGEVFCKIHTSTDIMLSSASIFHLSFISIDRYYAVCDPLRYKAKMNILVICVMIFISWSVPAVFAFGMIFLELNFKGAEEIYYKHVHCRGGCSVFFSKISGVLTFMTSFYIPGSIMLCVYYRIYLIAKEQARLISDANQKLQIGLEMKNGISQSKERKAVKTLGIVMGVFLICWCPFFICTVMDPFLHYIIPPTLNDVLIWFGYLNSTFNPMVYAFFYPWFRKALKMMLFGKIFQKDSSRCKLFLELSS
#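 Assay system – CHO-derived RD-HGA16 cells with stable Gα16 and human TAAR1 · Compound dosing – one-point dosing at 3 µM (nominal) · Incubation – 17-24 h seeding, 75 min 37 °C dye, 30 min RT · Measured by – kinetic Fluo-8 calcium fluorescence · Control set – DMSO vehicle as 0%, PEA at EC100 as 100% · Repeats – single well for each compound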
# OX1R antag-2: OX1R (HCRTR1) antagonists, primary screen, fluorescence, CHO/OX1R cells, Fluo-8 calcium, orexin A | AID 434989, 2010 | inhibition, % at 5 µM | Fluo-8 calcium fluorescence | Orexin/Hypocretin receptor type 1 (Homo sapiens), O43613 | hit rate 0.43% among 330,000;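 active means inhibition above its plate's threshold, mean inhibition of all tested compounds on the plate plus 3 SD, cut at about 37% in these data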;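 further: 0% = orexin A challenge wells and 100% = SB-334867-A antagonist wells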
# CHO parental Ca: ATP-evoked calcium signal inhibitors, parental CHO, primary screen, counter-screen for OX1R antagonist project, cell-based, fluorescence, Fluo-8 calcium dye. inhibition, % at 5.6 µM. parental CHO-K1, ATP-induced calcium, Fluo-8 fluorescence. hit rate 0.63% among 330,000;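 active means inhibition above that plate's mean sample inhibition plus 3 SD, cut at about 26% in these data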;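 further: 0% = ATP-challenged DMSO wells and 100% = DMSO wells without ATP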
#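 material = parental CHO cells | also added = ATP as calcium-mobilizing challenge | dosing = single point at 5.6 µM | detection = intracellular calcium via Fluo-8 no-wash fluorescent dye | read-out = % inhibition | benchmarks = low control ATP plus DMSO, high control DMSO only | repeats = one well per compound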
# TAAR1 antag: human TAAR1 antagonists, primary screen, Fluo-8 calcium fluorescence, CHO RD-HGA16 cells. Trace amine-associated receptor 1 (Homo sapiens), Q96RJ0. antagonist. hit rate 1.5% among 360,000. AID 624466, 2012. inhibition, % at 3 µM;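 active means inhibition above a per-plate cutoff, the mean inhibition of test compounds on that plate plus 3 SD, cut at about 49% in these data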;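 further: 0% = DMSO plus EC80 beta-PEA response and 100% = DMSO alone without agonist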
#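 Assay system: RD-HGA16 CHO cells with stable hTAAR1 and Gα16 / Reagent: EC80 β-phenethylamine stimulus / Doses: 3 µM, single point / Timing: dye loading 75 min at 37 °C, then 30 min room temperature / Measured by: Fluo-8 intracellular calcium dye fluorescence, real-time kinetic reads / Controls: vehicle wells and EC80 agonist wells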
# Starred values were filed as active, the others as inactive; . = no result given.
SMILES,OX1R antag-1,GPR7 antagonist,TAAR1 ag,OX1R antag-2,CHO parental Ca,TAAR1 antag
O=C(N/N=C/c1ccc(Cl)c([N+](=O)[O-])c1)c1ccc2nc[nH]c2c1,58*,4,11,-3,-6,20
Cc1cnc(-c2nc3ccccc3n2C(C(=O)NC(C)(C)C)c2ccncc2)cn1 (configuration not stated),.,.,3,.,.,-19
Cc1ccc(S(=O)(=O)N(C(=O)c2ccco2)c2cc3sc(=O)oc3c3ccccc23)cc1,10,0,1,62*,76*,-3
COc1ccccc1/C=N/NC(=O)c1nnn(-c2nonc2N)c1CN(C)c1ccccc1,37,-21,-2,30,-13,37
COc1cc(NC(=O)C(c2ccccc2)c2ccccc2)c(C(=O)O)cc1OC,-1,-9,-1,-18,-3,11
O=C(NNC(=S)NC(=O)c1ccccc1[N+](=O)[O-])c1ccccc1[N+](=O)[O-],15,-6,0,0,-6,-5
CCOc1ccccc1N(C)C(=O)Cn1ncc2c([nH]c3ccc(C)cc32)c1=O,13,0,6,-12,-22,19
CC1(Cc2cccc(C(F)(F)F)c2)C(=O)Nc2ccc(-c3ccc(F)c(Cl)c3)cc21 (configuration not stated),.,.,4,.,.,-28
CC(=O)c1cccc(NC(=O)CN(C)S(=O)(=O)c2cccc3nsnc23)c1,44*,2,5,-67,-20,-12
COc1ccc(S(=O)(=O)NN(C)c2nc(C(F)(F)F)nc3ccccc23)cc1,72*,3,14,-5,-10,-6
O=C1[C@H]2[C@@H](c3ccccc3)N[C@]3(CCCN(Cc4ccc(Br)cc4)C3=O)[C@H]2C(=O)N1Cc1ccccc1,.,.,16,.,.,35
O=C(CSc1nc(-c2ccccc2)nc2ccc(F)cc12)Nc1ccc(C(=O)O)cc1,14,-8,12,18,21,43
CCN1/C(=C/C=C/C=C/c2sc3ccccc3[n+]2CC)Sc2ccccc21,38,-11,.,52*,61*,.
NS(=O)(=O)c1ccc(N=Nc2ccc(O)c3ncccc23)cc1,3,-3,1,-15,-3,-11
COc1cccc(NC(=O)CN2C(=O)NC(C)(c3ccc(C)cc3)C2=O)c1 (configuration not stated),29,9,10,-15,-27,-4
CCCN(CCC)CCCNC(=O)C1CCN(S(=O)(=O)c2cccc3nsnc23)CC1,40*,-16,2,-2,-1,-17
COc1ccc(CN(C2CCCC2)S(=O)(=O)c2cc(Br)ccc2Br)c(OC)c1,.,.,0,.,.,-1
C#Cc1ccc(CN2CCC(Oc3cc(C(=O)NC4CC4)ccc3OC)CC2)cc1,.,3,0,.,.,-4
O=C1C=C(c2ccc(CO)cc2)C[C@@H](c2ccc(F)cc2)C1,.,.,3,.,.,12
COc1ccc(CNC(=O)[C@]2(C)CCC[C@@]3(C)C4CC[C@@]5(C)C[C@]4(CCC32)CC5=O)cc1 (some centres not stated),-5,.,14,-20,-26,49*
COc1ccccc1C(=O)NC(=O)CSc1nncn1C,-5,.,5,1,40*,-26
Cc1nc2cc(-c3ccccc3)nn2c(C)c1CCC(=O)NC(C)c1ccc2c(c1)OCCO2 (configuration not stated),52*,-1,-1,-5,-20,-4
O=C(CN1C2CCCC1CC(NC(=O)c1ccco1)C2)Nc1ccccc1C(F)(F)F (configuration not stated),51*,-2,4,-3,-4,5
COc1ccc(NC(=O)CN(C)C(=O)c2cc(-c3ccncc3)nc3ccccc23)cc1,11,-18,19,-14,-8,52*
O=C(Cn1nnc(-c2ccccc2NC(=O)c2ccccc2F)n1)NC1CCCC1,18,-2,-1,40,32*,15
SMILES,OX1R antag-1,GPR7 antagonist,TAAR1 ag,OX1R antag-2,CHO parental Ca,TAAR1 antag
COc1ccc2ccccc2c1CNC(C)c1ccccc1 (configuration not stated),-6,3,0,-39,-25,-1
O=C(NCc1ccccc1)C(c1ccccc1)N(Cc1cccs1)C(=O)c1cnccn1 (configuration not stated),9,0,18,-11,-6,62*
COc1ccc(CNC(=O)N2CCc3ccccc3C2)cc1Cl,12,15,3,-28,-28,-2
Cc1c(C(=O)N/N=C/c2ccc(O)cc2)sc(=S)n1C,60,-4,-1,5,8,-7
CCN1/C(=C/c2ccc3cc(C)ccc3[n+]2CC)Sc2ccccc21,103*,44*,26,86*,89*,56*
O=C(NCC(c1ccc(F)cc1)N1CCOCC1)c1ccc([N+](=O)[O-])o1 (configuration not stated),48*,.,2,9,-2,-14
CC1CN(C(=O)c2cc([N+](=O)[O-])cc([N+](=O)[O-])c2)CC(C)O1 (configuration not stated),62*,-3,1,-21,-17,11
O=c1[nH]c(/C=C\c2cccnc2)c([N+](=O)[O-])c(=O)[nH]1,54*,-11,13,1,5,0
C(=N\NC1=Nc2cccc3cccc1c23)/c1ccccc1,54,-18,7,-23,-23,15
O=C(Cc1ccc(Cl)cc1)NCCc1c[nH]c2ccccc12,11,-6,3,-15,-8,4
COc1cccc(/C=C(/C(=O)OCC(=O)NC2CCCC(C)C2C)c2ccccc2)c1 (configuration not stated),7,-12,1,-9,65*,40
O=[N+]([O-])c1ccc(-c2nc(-c3ccncc3)no2)cc1,64*,-14,2,-4,-18,-16
O=C(Oc1cccc(C(=S)N2CCOCC2)c1)c1cc([N+](=O)[O-])cc([N+](=O)[O-])c1,68*,-6,-1,-14,-8,-3
CC(C)(C)S(=O)(=O)N1C[C@H]2C(=C(CCO)C[C@H]3C(=O)N(c4ccccc4)C(=O)[C@H]32)[C@@H]1CCO,.,.,1,.,.,-15
O=C(COC(=O)c1cnccn1)c1ccc(C2CCCCC2)cc1,14,-12,3,-18,-2,-6
COc1ccc(-c2ccc(CN3C(C)C(=O)N(Cc4cn(CCC5OCCO5)nn4)CCS3(=O)=O)cc2)cc1OC (configuration not stated),.,.,2,.,.,-3
CN1C(=O)CSc2ccc(NC(=O)N3CCOCC3)cc21,9,1,8,-19,-12,7
O=C(O)CCCC(=O)OCCCc1cc2ccccc2c(=O)o1,.,.,5,.,.,-9
Cc1cccc(Cn2cnc3c(nnn3Cc3ccccc3F)c2=O)c1,3,13,18,17,-1,60*
Cc1cc(C(=O)CSc2nc3ccc(Cl)cc3[nH]2)c(C)n1CC1CCCO1 (configuration not stated),88*,0,12,42,45*,43
Cc1ccc(NC(=O)NNC(=O)CSC2CCc3ccccc32)c(C)c1 (configuration not stated),.,.,-2,.,.,-21
